Consider 1 compound from ChEMBL document CHEMBL4351005, “Human constitutive androstane receptor agonist DL5016: A novel sensitizer for cyclophosphamide-based chemotherapies” (Eur J Med Chem, 2019).

For series [1], the target named is T1, Nuclear receptor subfamily 1 group I member 3 (Homo sapiens, UniProt Q14994).
T1 sequence (Q14994 whole entry): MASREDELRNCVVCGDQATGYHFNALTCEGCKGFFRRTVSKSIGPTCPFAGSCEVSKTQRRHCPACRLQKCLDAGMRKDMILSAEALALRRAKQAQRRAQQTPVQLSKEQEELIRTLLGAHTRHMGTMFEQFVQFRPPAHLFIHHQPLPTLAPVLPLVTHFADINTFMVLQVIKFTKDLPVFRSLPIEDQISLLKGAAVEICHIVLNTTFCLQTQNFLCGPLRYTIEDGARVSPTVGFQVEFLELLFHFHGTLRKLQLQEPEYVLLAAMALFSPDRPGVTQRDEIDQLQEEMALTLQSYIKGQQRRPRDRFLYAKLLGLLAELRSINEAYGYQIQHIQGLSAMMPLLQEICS
Put plainly: Agonist activity at human constitutive androstane receptor expressed in HepG2 cells co-expressing CYP2B6 incubated for 23 hrs by One-Glo luciferase reporter gene assay. It is filed as cell-based. The method in brief: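 HepG2-CYP2B6-hCAR stable reporter cells, 2,500/well, attached 5 h at 37 °C/5% CO₂. Compounds in DMSO, 16 final concentrations from 6.41 pM to 92 μM (1:3 steps), with PK11195 at 0.75 μM final; final DMSO 0.46%. After 23 h, viability read by CellTiter-Fluor (ex 405/em 540 nm), then ONE-Glo luminescence (30 min, RT) in RLU.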
(Reporter assays use an easily measured gene product as a stand-in for the process of interest.)

Series [2] has as its target T1, Nuclear receptor subfamily 1 group I member 3. Kind of series: Induction of constitutive - androstane receptor in human primary hepatocytes assessed as upregulation of CYP2B6 mRNA expression measured after 24 hrs by RT-PCR analysis. It is filed as cell-based. An outline of the steps: (§1)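 Primary human hepatocytes (donors HL-#131 and #133), viability >90%, 0.75×10⁶ cells/well, Matrigel overlay 0.25 mg/mL. Dosed 36 h post-seeding at 0.1, 0.5 and 1 μM (vehicle 0.1% DMSO; rifampin 10 μM reference) for 24 h. RT-PCR fold over control = 2^ΔΔCt versus GAPDH; mean ± SD, three independent experiments.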

Series [3] has the same target. Kind of series: Induction of constitutive androstane receptor in human primary hepatocytes assessed as upregulation of CYP3A4 mRNA expression measured after 24 hrs by RT-PCR analysis. The class given is cell-based. An outline of the steps:
as §1

Series [4] shares this target. Kind of series: Induction of adenoviral enhanced yellow fluorescent protein tagged constitutive androstane receptor translocation from cytoplasm to nucleus in human primary hepatocytes at 1 uM measured after 8 hrs by DAPI staining based fluorescent microscopic analysis. The class given is cell-based. An outline of the steps:
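Hepatocytes (60,000/well, collagen plates) infected overnight with Ad/EYFP-hCAR (3 μL/mL), then treated 8 h at 1 μM; controls 0.1% DMSO, phenobarbital 1 mM. Cells PFA-fixed and DAPI-stained; five images per well. Translocation % = cells with ≥50% nuclear overlap with EYFP-hCAR ÷ EYFP-positive cells; mean ± SD of five images.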

Series [5] is described as follows: Stability of compound. The class given is physicochemical.
The nature of series [6]: Aqueous solubility of compound measured after 6 hrs by reverse phase HPLC analysis. The class given is physicochemical. The note with it: water. An outline of the steps:
(§2)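 6 mg solid in 1 mL water or PBS (pH 7.4), shaken 6 h at 25 °C, centrifuged, and the supernatant filtered. Filtrate quantified by C18 reverse-phase HPLC: water-acetonitrile-triethylamine 30:70:0.01, 1 mL/min, UV 312 nm. Standard curve from solutions of known concentration.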

Series [7] in a line: Aqueous solubility of the compound in phosphate buffer at pH 7.4 measured after 6 hrs by reverse phase HPLC analysis. It is filed as physicochemical. The note with it: pH 7.4, 6 h. The method in brief: as §2
Series [8] is described as follows: Lipophilicity, logP of compound. It is filed as physicochemical. The following applies: octanol/water.
The subject of series [9] is SUD4. Put plainly: Potentiation of cyclophospamide/doxorubicin/vincristine/prednisone induced cytotoxicity against human SUDHL4 cells co-cultured with human primary hepatocytes assessed as reduction in cell viability after 24 hrs. It is filed as functional, cell-based. The method in brief:
(§3)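 Hepatocytes pretreated 24 h with 1 μM test agent or 0.1% DMSO. 0.5×10⁶ SU-DHL-4 cells then added in membrane inserts (Williams' E). Co-cultures exposed with or without CHOP (5, 100, 500 μM; time course at 100 μM), plus or minus 1 μM agent. Viability by trypan blue exclusion at 24 h or set times, as % of vehicle; three independent measurements.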

Series [10] has as its system SUD4. Kind of series: Potentiation of cyclophospamide/doxorubicin/vincristine/prednisone induced cytotoxicity against human SUDHL4 cells co-cultured with human primary hepatocytes assessed as reduction in cell viability at 1 uM. The class given is functional, cell-based. The note with it: TDE = time-dependent effect. The method in brief: as §3
Series [11] has as its target T1, Nuclear receptor subfamily 1 group I member 3. Kind of series: Induction of constitutive - androstane receptor in human primary hepatocytes assessed as upregulation of CYP2B6 protein expression measured after 72 hrs by Western blot analysis. It is filed as cell-based. The method in brief:
(§4)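 Hepatocytes from donors #131 and #133, dosed 36 h after seeding at 0.1, 0.5 and 1 μM (0.1% DMSO vehicle) for 72 h. Homogenate proteins run on 4–12% SDS-PAGE and immunoblotted: anti-CYP2B6 1:200, anti-CYP3A4 1:5000, β-actin 1:50,000 loading control. HRP secondaries, ECL detection.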

For series [12] the target is unchanged. Put plainly: Induction of constitutive androstane receptor in human primary hepatocytes assessed as upregulation of CYP3A4 protein expression measured after 72 hrs by Western blot analysis. The class given is cell-based. An outline of the steps: as §4
Background: In western blotting, separated proteins are transferred to a membrane and probed.

The subject of series [13] is SUD4. Kind of series: Antiproliferative activity against human SUDHL4 cells co-cultured with human primary hepatocytes assessed as reduction in cell viability at 1 uM after 24 hrs. The class given is cell-based. The note with it: sud4, 24 h. An outline of the steps: as §3
Series [14] addresses T1, Nuclear receptor subfamily 1 group I member 3. Put plainly: Ratio of Emax to EC50 for human constitutive androstane receptor expressed in HepG2 cells co-expressing CYP2B6.

Converted amounts (≈) assume the structure as drawn.

For `c1ccc2c(c1)CC(NCc1c(-c3ccc4ccccc4c3)nc3occn13)C2`, in series [1], the EC50 is 660 nM. Further, the Activity entry in series [2] is “Dose-dependent effect”; in [3] it was “Active”; in series [4], “Active”; in series [9] it was “Dose-dependent effect”; in series [10], “Tde”; in series [11], “Dose-dependent effect”. The figures for the Activity result in series [12] and in [13] were “Dose-dependent effect” and “Non-Toxic”, respectively. Further, the Stability result in [5] is “Stable”. In addition, the figures for the solubility in [6] and in series [7] were 18 µg/mL (≈ 47.4 µM) and 17 µg/mL (≈ 44.8 µM), respectively. Moreover, the logP in series [8] is 4.62. Moreover, the Ratio in series [14] was determined as 7.4 µM⁻¹.

As a reminder, the EC50 is the midpoint of the concentration-response curve. A lower EC50 goes with a more potent agent. The solubility is the concentration that dissolves in the medium under given conditions. By logP is commonly meant a log measure of how a compound divides between an organic and an aqueous phase.
